Ecoli rRNA inh = reduced GFP signal of wild-type E. coli, primary screen, bacterial rRNA inhibitor project, GFP/RFP fluorescence, OD600, single point; E. coli WT GFP vs humanized-ribosome RFP mutants, 24 h; active compounds read low; DMSO median 0, no signal -100; GFP signal change (wild-type ribosome), % (concentration not given with the values); hit rate 1.6% among 350,000; AID 720706, 2013;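 active = significant combined selectivity score with lowered wild-type GFP, culture density cut under 30%, mutant RFP and density less affected; inactive = any of these conditions unmet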
Cneo AK release = Cryptococcus neoformans cell lysis inducers, primary screen, AK release luminescence, single concentration; AID 651654, 2012; lysis activity, % at 15 µM; C. neoformans lysis, adenylate kinase release luminescence, 4 h; normalised: neutral wells 0, clomiphene wells 100; hit rate 0.2% among 360,000;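 active = mean lysis activity across replicates of at least 80%, whatever share of replicates individually reach that level; inactive = mean lysis activity below 80%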
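read-out = cell lysis signal | test system = log-phase Cryptococcus neoformans yeast cells | input = cells at 5 × 10^6 per mL | medium = fresh YPD growth medium | signal = luminescent adenylate kinase detection reagent | timing = 4 h at 37 °C static, read 1 h later | dosing = single dose | controls = Clomiphene as positive lysis control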
PGC1a acetyl inh = inhibitors of PGC1a acetylation signal, primary screen, cell-based, U2OS, AlphaScreen, inhibitor mode. AlphaScreen anti-acetyl-lysine; with virally co-expressed GCN5 acetyltransferase. inhibition, % at 15.6 µM. hit rate 0.17% among 350,000. AID 651687, 2012;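 active = every replicate shows inhibition of at least 40%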;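 also: 0% = neutral control wells and 100% = positive control wells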
S100A4 MyoIIA = inhibitors of S100A4-myosin IIA peptide binding, primary screen, biochemical, fluorescence polarization, TAMRA-MyoIIA peptide; Protein S100-A4 (Homo sapiens), P26447; inhibition, % at 10.7 µM; hit rate 0.14% among 360,000;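 active = mean inhibition of at least 70% across replicates, with every replicate also reaching that level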
Target sequence (P26447 whole entry, looked up): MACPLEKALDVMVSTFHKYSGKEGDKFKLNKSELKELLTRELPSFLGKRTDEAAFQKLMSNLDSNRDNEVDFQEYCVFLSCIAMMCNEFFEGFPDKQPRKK
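Material: S100A4 monomer protein | Medium: HEPES pH 7.2 with CaCl2, KCl, NaCl, DTT, Triton | Reagent: Labelled myosin peptide probe, 5 nM | Doses: One dose per compound | Times: 5 min incubation before reading | Benchmarks: Neutral control DMSO, positive control TFP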
SIRT5 block = SIRT5 desuccinylase inhibitors, primary screen, biochemical, fluorescence imaging, single point, set 5; hit rate 1.1% among 330,000; Purified SirT5, succinyl-peptide AMC, trypsin-coupled fluorescence; inhibition, % at 15 µM; in the data active = inhibition above about 15%
Target sequence (Q9NXA8 whole entry, looked up): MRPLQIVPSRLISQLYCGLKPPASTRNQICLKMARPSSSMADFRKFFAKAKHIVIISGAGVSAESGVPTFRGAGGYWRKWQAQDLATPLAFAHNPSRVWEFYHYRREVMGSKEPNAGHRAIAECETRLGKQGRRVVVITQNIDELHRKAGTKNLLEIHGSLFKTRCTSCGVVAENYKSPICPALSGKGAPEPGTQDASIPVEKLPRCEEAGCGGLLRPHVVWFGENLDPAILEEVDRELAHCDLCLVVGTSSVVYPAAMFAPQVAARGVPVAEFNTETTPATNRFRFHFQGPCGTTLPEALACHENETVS
Statin myotox sup = suppressors of statin myotoxicity in C2C12 myotubes, primary screen, cell-based, single point, plate reader; rescue of ATP level, % at 7.49 µM; C2C12 myotubes + simvastatin, ATP luminescence, 48 h; scaled: DMSO 0, geranylgeraniol control 100; hit rate 0.78% among 330,000;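 active = mean ATP rescue above about 67%, or every replicate alone reaching that limit, limit read from the data, passing the limit was not always enough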;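 also: myotubes were challenged with 10 µM simvastatin during compound exposure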
* marks the source's active call; other numbers are inactive results; · = no result given; ! = a repeat was not active. Sampled rows, rich in hits. Any-hit rate of the full collection: about 3%.

SMILES	Ecoli rRNA inh	Cneo AK release	PGC1a acetyl inh	S100A4 MyoIIA	SIRT5 block	Statin myotox sup
CCOC(=O)Cc1csc(NC(=O)Nc2cccc(OC)c2)n1	-29*	-3	·	-2	0	-16
Cc1ccc(Cc2c(-c3ccc(Br)cc3)nc3cc(C)ccn23)cc1	0	-3	·	13	28*	11
N=C1S/C(=C\c2ccco2)C(=O)N1c1ccc2c(c1)OCO2	-43*	1	-3	16	-9	2
COc1ccc(/C=N/NC(=O)c2nnn(-c3nonc3N)c2CN(C)c2ccccc2)cc1	-2	-1	0	-2	1	-4
CCCN1C[C@@H](C)[C@H](OC)CN(C)C(=O)c2cc(NS(=O)(=O)c3ccccc3)ccc2OC[C@H]1C	·	-1	0	-3	1	28
N#C[C@@H]1[C@H](c2ccc(C#CCC3CCCC3)cc2)[C@@H](CO)N1C(=O)c1ccccn1	-17	-1	5	17	1	-10
CC(CNCCCn1cnc2c(OCc3ccccc3)ncnc21)c1ccccc1 (centres undefined)	-17*	2	-7	-3	-2	-11
Cc1cc(C)c(S(=O)(=O)Nc2ccc(Cl)cn2)c(C)c1	-31*	0	·	-3	-4	25
O=C(/C=C/c1ccc(-c2ccc(F)cc2)o1)N1CCCC1	-42	·	7	-6	21*	·
O=C(CCN1C(=O)/C(=C/c2ccc3c(c2)OCO3)SC1=S)Nc1cccc(C(=O)O)c1	3	1	·	5	17*	6
Cc1nnc(N2CCN(c3ccccc3)CC2)[nH]c1=O	·	0	0	·	·	98*
Cc1ccc(S(=O)(=O)N[C@H]2CC[C@H](CC(=O)N3CCc4ccccc4C3)O[C@@H]2CO)cc1	-4	10	-13	1	-2	-5
O=C(C[C@H]1CC[C@@H]2[C@H](COC[C@@H](O)CN2Cc2ccc(Oc3ccccc3)cc2)O1)N1CCCCC1	-20	4	-3	8	-3	71*
O=C(O)[C@H]1[C@H](CO)[C@H]2Cn3c(ccc(-c4cncnc4)c3=O)[C@H]2N1C(=O)C1CCCC1	-2	·	1	-6	-12	·
O=C(Nc1nc2ccc(F)cc2s1)c1ccc([N+](=O)[O-])o1	-26*	0	·	3	·	37
COc1ccc(C=NNC(=O)c2ccccc2NS(=O)(=O)c2cccs2)cc1O	-26*	-1	8	3	-1	9
CC(=O)Nc1ccc(NS(=O)(=O)c2cc(Cl)sc2Cl)cc1	-2	-5	4	-3	-1	-3
CN(C)CC#Cc1ccc([C@@H]2[C@H]3CN(C(=O)C4CC4)CCCCN3[C@H]2CO)cc1	·	-3	4	·	·	·
CCOc1ccc(S(=O)(=O)Nc2cccc(C)c2)c2cccnc12	5	·	-17	-2	18*	·
O=C(NCCc1ccncc1)Nc1ccc(F)cc1	2	3	0	103*	-4	2
CCC(=O)Nc1ccc2c(c1)C(=O)N(C)C[C@H](OC)[C@H](C)CN(C(=O)CC)[C@H](C)CO2	3	-5	8	67	-1	-12
COc1ccccc1S(=O)(=O)N[C@@H]1CC[C@@H](CC(=O)N2CCN(C)CC2)O[C@@H]1CO	3	-2	4	-51	-2	7
C[C@H](CO)N1C[C@H](C)[C@H](CN(C)S(=O)(=O)c2cn(C)cn2)Oc2ccc(NC(=O)c3ccncc3)cc2CC1=O	4	·	-4	-15	-1	·
NNC(=O)c1ccccc1-n1cccc1	·	3	-4	-6	22*	1
O=C(C1=C(Nc2ccccc2)c2ccccc2S(=O)(=O)N1)c1ccccc1	-19*	·	·	2	11	·
SMILES	Ecoli rRNA inh	Cneo AK release	PGC1a acetyl inh	S100A4 MyoIIA	SIRT5 block	Statin myotox sup
COc1ccccc1C1Nc2ccccc2NC2=C1C(=O)CC(C)(C)C2 (centres undefined)	14	-4	12	2	5	15
COc1ccc(NC(=O)Nc2ccc3c(c2)C(=O)N([C@@H](C)CO)C[C@@H](C)[C@@H](CN(C)CC2CCCCC2)OCCCC[C@H](C)O3)cc1	2	1	13	11	-2	89*
CCOc1ccc(OCc2ccc(C(=O)NN)o2)cc1	-13	·	·	-3	2	·
COc1ccc(CN2CC3(CCN(C(C)=O)CC3)c3c(n(C)c4cc(OC)ccc34)[C@H]2CO)cc1	2	·	·	·	·	·
C[C@H]1CN([C@@H](C)CO)C(=O)c2cc(NC(=O)Nc3cccc4ccccc34)ccc2O[C@@H]1CN(C)C(=O)Nc1ccccc1	-3	0	4	1	0	4
O=C(O)c1ccccc1C(=O)N1N=C2/C(=C/c3cccc([N+](=O)[O-])c3)CCCC2C1c1cccc([N+](=O)[O-])c1 (centres undefined)	-5	·	3	-1	24*	·
CCN1C(=O)NC(c2ccccc2)C1=O (centres undefined)	·	2	-10	0	-4	6
CC(C)NC(=O)N[C@@H]1CC[C@H](CCNC(=O)C2CCC2)O[C@H]1CO	1	-5	4	14	-1	0
CC(C)(C)c1ccc(-c2cn(-c3ccc(Br)cc3)c3[n+]2CCCS3)cc1	-50*	·	·	2	-4	·
C/C(=N\NC(=O)c1ccncc1)c1cccc(NC(=O)c2ccc(C(C)(C)C)cc2)c1	-1	-5	·	1	2	-22
CCOc1ccc(C2=Nc3ccccc3C(c3ccc(N4CCOCC4)cc3)=NN2)cc1	·	1	·	·	·	-6
COCCCNc1c2c3c(cccc3[nH]c1=O)C(=O)c1ccccc1-2	64	-2	8	127*	5	-25
C[C@@H]1CN([C@@H](C)CO)C(=O)c2cc(NS(=O)(=O)c3ccccc3)ccc2O[C@H]1CN(C)C(=O)NC1CCCCC1	2	112*	0	-8	2	8
